Published values collected from several papers.
Protocols differ between the studies behind these lines.
Read-out: binding
mnmE: mnmE (Escherichia coli, UniProt P25522)
UCK2: Uridine-cytidine kinase 2 (UCK2, Homo sapiens, UniProt Q9BZX2)
PIK3CB: Phosphatidylinositol 4,5-bisphosphate 3-kinase catalytic subunit beta isoform (PIK3CB, Homo sapiens, UniProt P42338)
NAD-dependent histone deacetylase SIR2: NAD-dependent histone deacetylase SIR2 (Saccharomyces cerevisiae S288c, UniProt P06700)
PIKFYVE: 1-phosphatidylinositol 3-phosphate 5-kinase (PIKFYVE, Homo sapiens, UniProt Q9Y2I7)

SMILES | target | assay | setting | Kd [nM]
COc1cc(Nc2ncc3c(n2)-c2ccc(Cl)cc2C(c2c(F)cccc2OC)=NC3)ccc1C(=O)O | Interleukin-1 receptor-associated kinase 3 (IRAK3, Homo sapiens, UniProt Q9Y616) | – | lysate | 2200
Nc1nc2c(c(=O)[nH]1)N1CN(c3ccc(C(=O)N[C@@H](CCC(=O)O)C(=O)O)cc3)C[C@H]1CN2 | mnmE | ITC | – | ~1000
Nc1ccn([C@@H]2O[C@H](CO)[C@@H](O)[C@H]2O)c(=O)n1 | UCK2 | fluorescence | – | 3.7
Cc1cc2nc3c(=O)[nH]c(=O)nc-3n(C[C@H](O)[C@H](O)[C@H](O)COP(=O)(O)OP(=O)(O)OC[C@H]3O[C@@H](n4cnc5c(N)ncnc54)[C@H](O)[C@@H]3O)c2cc1C | Ubiquitin-associated protein 2 (Homo sapiens, UniProt Q5T6F2) | – | lysate | 45
Cc1cnc(-c2ccc(-c3ccc(NC(=O)Nc4c(F)cc(F)cc4F)cc3F)c3c2C(=O)NC3)[nH]1 | Dual specificity mitogen-activated protein kinase kinase 1 (MAP2K1, Homo sapiens, UniProt Q02750) | competition with immobilised ligand | – | 23
O=c1ccn([C@@H]2O[C@H](CO)[C@@H](O)[C@H]2O)c(=O)[nH]1 | UCK2 | fluorescence | – | 5.8
CCC(=O)N1CCC(C(=O)N(C)CC(=O)N2CCN(c3nc(-c4cnc(N)nc4C(F)F)nc(N4CCOCC4)n3)CC2)CC1 | PIK3CB | – | – | 7.7
Nc1nc(=O)c2c([nH]1)NC[C@H](CNc1ccc(C(=O)N[C@@H](CCC(=O)O)C(=O)O)cc1)N2C=O | mnmE | ITC | pH 7.5 | 260
CC(=O)O[C@H]1C(O)O[C@H](COP(=O)(O)OP(=O)(O)OC[C@H]2O[C@@H](n3cnc4c(N)ncnc43)[C@H](O)[C@@H]2O)[C@H]1O (stereo partly drawn) | NAD-dependent histone deacetylase SIR2 | SPR | – | 304
COc1ccc(Nc2nnc(-c3ccc(C(=O)NO)cc3)o2)cc1 | Glycogen synthase kinase-3 beta (GSK3B, Homo sapiens, UniProt P49841) | SPR | – | 1000
Cc1[nH]c2ccc(OC(C)C)cc2c1/C=C/C(=O)c1ccncc1 | PIKFYVE | competition with immobilised ligand | – | 51
COC(=O)[C@@H](N)CCCCN | LRP1 (Homo sapiens, UniProt Q07954) | fluorescence | pH 7.4 | 370000
CCOc1ccc2[nH]c(C)c(/C=C/C(=O)c3ccncc3)c2c1 | PIKFYVE | competition with immobilised ligand | – | 23
NC(=O)c1ccc[n+]([C@@H]2O[C@H](COP(=O)([O-])OP(=O)(O)OC[C@H]3O[C@@H](n4cnc5c(N)ncnc54)[C@H](O)[C@@H]3O)[C@@H](O)[C@H]2O)c1 | NAD-dependent histone deacetylase SIR2 | SPR | – | 575
C=CC(=O)N1CCC(C(=O)NCC(=O)N2CCN(c3nc(-c4cnc(N)nc4C(F)F)nc(N4CCOCC4)n3)CC2)CC1 | PIK3CB | – | – | 0.85
